Hits are enriched below; roughly 5.4% of the tested compounds scored in any of these assays.
PLAP act – activators of human placental alkaline phosphatase; 96,000 compounds, 1.2% hits; AID 696; activation fold at 20 µM; P05187; purified PLAP enzyme, luminescent substrate read-out; stronger effect = higher value; in the data active = activation fold above about 2
Target sequence (P05187 whole entry, looked up): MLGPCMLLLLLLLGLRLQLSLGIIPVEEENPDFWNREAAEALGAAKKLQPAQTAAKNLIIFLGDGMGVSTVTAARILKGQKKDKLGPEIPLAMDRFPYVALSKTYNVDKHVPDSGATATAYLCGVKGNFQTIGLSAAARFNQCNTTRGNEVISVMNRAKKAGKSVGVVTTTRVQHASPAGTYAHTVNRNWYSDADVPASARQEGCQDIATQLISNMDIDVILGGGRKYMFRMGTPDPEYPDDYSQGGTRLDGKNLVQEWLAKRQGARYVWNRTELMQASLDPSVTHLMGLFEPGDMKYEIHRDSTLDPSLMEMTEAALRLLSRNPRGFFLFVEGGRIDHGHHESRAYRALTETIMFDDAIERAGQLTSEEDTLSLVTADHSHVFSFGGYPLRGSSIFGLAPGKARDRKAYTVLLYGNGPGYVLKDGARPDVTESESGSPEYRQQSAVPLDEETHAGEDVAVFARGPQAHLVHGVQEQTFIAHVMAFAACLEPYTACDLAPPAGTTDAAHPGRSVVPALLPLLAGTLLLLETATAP
tolC growth inh – growth inhibitors of E. coli BW25113 tolC mutant; OD615; growth inhibition, % at 10 µM (by protocol); 65,000 compounds, 2.2% hits;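 active = growth inhibition at or above a cutoff equal to the mean over every tested compound plus 3 SD, cut at about 60% in these data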;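 also: growth measured after 20 h incubation at 37 °C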
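Signal: optical density read at 615 nm; Assay system: E. coli ΔtolC::kan strain BW25113; Times: 20 h incubation with compound, 37 °C; Dosing: 10 µM final, single dose.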
PostGolgi yeast – growth inhibition of a yeast mutant, post-Golgi transport screen | 98,000 compounds, 0.9% hits | AID 739 | inhibition, % at 10 µM | post-Golgi transport phenotypic cell assay;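 also: yeast cells grown in 1536-well plates; yeast grown about 18 h at 30C before absorbance read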
PostGolgi ctrl – growth of the yeast control strain, post-Golgi counter-screen. 98,000 compounds, 5% hits. efflux-deficient yeast background strain, growth absorbance A615, 16 h. inhibition, % at 10 µM. AID 738
Ecoli WT expand – blocks growth of wild type E. coli BW25113 | 98,000 compounds, 0.15% hits | OD600 absorbance | growth inhibition, % at 100 µM;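 active = growth inhibition above about 50% at one test dose, limit read from the data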;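 also: growth measured after 20 h incubation at 37 °C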
HePTP inhibitor – human HePTP phosphatase inhibition; 110,000 compounds, 0.64% hits; P35236; AID 521; recombinant HePTP phosphatase activity, OD absorbance; inhibition, % at 20 µM; in the data active = inhibition above about 50%;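 also: plate controls were vehicle for no effect and reference inhibitor for full effect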
Numbers without * were called inactive; . = not tested or not shown. Rule as the data show it, unless noted: active = inhibition above about 30%; inactive = the rest.

SMILES	PLAP act	tolC growth inh	PostGolgi yeast	PostGolgi ctrl	Ecoli WT expand	HePTP inhibitor
Cc1cc(=O)oc2c(C)c(OC(=O)c3ccccc3)ccc12	.	.	.	.	.	-8
Cc1cccc(NS(=O)(=O)c2ccc3c(c2)OCCO3)c1	1.2	.	16	-1	9	.
COc1cc(NC(=O)c2ccc(Cl)c([N+](=O)[O-])c2)ccc1NC(=O)c1ccco1	.	.	.	.	.	-4
CCOc1c(OC(C)=O)ccc(/C=C/c2ccc3cccc(OC(C)=O)c3n2)c1[N+](=O)[O-]	1.1	.	9	7	-3	.
Cn1nnc2cc(C(=O)NC3CCCCC3)ccc21	0.8	-14	-3	3	4	10
Cc1cccc(C)c1N1CCN(c2ccc3nnc(C(F)(F)F)n3n2)CC1	1.6	.	19	48*	9	.
CC(=O)c1cccc(NC(=O)c2cc(I)ccc2Cl)c1	.	.	.	.	.	12
Cc1ccc(CNC(=O)Cn2c(=O)oc3ccccc32)o1	0.9	1	1	40*	2	10
COCCn1c(Cc2ccccc2)nnc1SCC(=O)Nc1cc(C)on1	0.9	8	4	43*	3	-4
COCCCNC(=O)c1ccccc1Oc1ccccc1	1.1	-15	14	0	-1	3
COC(=O)c1ccc(NC(=O)CSc2ccccn2)cc1	0.8	.	25	9	5	.
COc1ccc(-c2cc(OC)c3c(C)oc(C)c3c(=O)c2)cc1OC	1.6	-14	-4	5	-10	-4
O=C(Nc1ccc2c(c1)CCC2)C1COc2ccccc2O1 (stereo not given)	0.9	100*	0	6	3	6
CCc1ccc(/C=C2\C(=O)NN(c3ccccc3)C2=O)cc1	.	.	.	.	.	-12
CCCCn1nc(NC(=O)c2cccs2)c2cc3ccccc3nc21	1	91*	-3	17	-12	0
CC(=O)c1ccc(N(C(=O)Cc2c[nH]c3ccccc23)C(C(=O)NC2CCCCC2)c2cccs2)cc1 (stereo not given)	1.2	.	2	-3	5	.
O=c1c2ccccc2nc(-c2ccoc2)n1CCc1ccccc1	0.8	22	-1	41*	-6	-3
Nc1nc(CSc2n[nH]c(-c3ccccc3)n2)nc(Nc2ccccc2)n1	1.1	34	2	6	-5	2
CCCCc1ccc(-c2csc(/C(C#N)=C/c3ccc(O)c(OC)c3)n2)cc1	.	.	.	.	.	-14
COc1ccc2[nH]c(=O)c(CN(CCCN(C)C)C(=O)Nc3ccccc3)cc2c1	1.6	-15	5	2	5	5
Oc1c(Br)cc(/C=N/Nc2nnc3c(n2)[nH]c2ccccc23)c(Br)c1O	.	.	.	.	.	89*
COc1ccc(S(=O)(=O)Nc2ccc(S(=O)(=O)N3CCCCC3)cc2)cc1	1.2	74*	0	8	1	-6
O=C(Nc1ccccc1O)c1ccc(Oc2ccc(C(=O)Nc3ccccc3O)cc2)cc1	.	.	.	.	.	-14
COc1cccc2sc(Nc3nnc(-c4cccs4)o3)nc12	1	-20	-3	-4	-2	6
COc1cc(/C=C2\C(=O)NC(=S)N(c3ccccc3)C2=O)cc([N+](=O)[O-])c1O	.	.	.	.	.	59*
SMILES	PLAP act	tolC growth inh	PostGolgi yeast	PostGolgi ctrl	Ecoli WT expand	HePTP inhibitor
Cc1csc(/C(C#N)=C/c2sccc2C)n1	.	.	.	.	.	-5
O=C1C(=Cc2ccc(I)o2)C(=O)c2ccccc21	.	.	.	.	.	78*
Cc1ccc(-c2noc(CSc3nnnn3C3CCCCC3)n2)cc1	1	73*	-7	40*	2	-5
CCCCCc1c(C)nc(NCc2ccccc2)[nH]c1=O	1	31	11	39*	-10	6
O=C(CN(C(=O)c1ccccc1Cl)C1CCCCC1)Nc1ccc(Cl)c([N+](=O)[O-])c1	1.1	.	-3	36*	-1	.
Oc1ccccc1Nc1nnc(-c2ccccc2)c2ccccc12	.	.	.	.	.	-5
Cc1sc(NC(=O)c2ccco2)c(CN2CCN(c3ccccn3)CC2)c1C	1.2	63*	-5	30	-6	9
Cc1ccccc1-c1nc(CN2CCC(C(=O)NCCC3=CCCCC3)CC2)c(C)o1	2.3*	65*	2	9	16	-1
Brc1ccc(CSc2nnc(-c3cnccn3)n2Cc2ccco2)cc1	1.3	64*	7	38*	-6	8
COc1ccc(C2CC(c3ccccc3)Nc3nc(NC(=O)c4ccco4)nn32)cc1 (stereo not given)	1.9	32	4	-4	12	11
COc1cc2c(cc1OC)Cc1cc(OC)c(OC)cc1C(=O)C2	.	.	.	.	.	-13
CC(C)Cn1c(N)c(C(=O)NCCN2CCOCC2)c2nc3ccccc3nc21	1.8	14	8	7	4	13
COCC(=O)Nc1ccc(-c2cn3cccnc3n2)cc1	1.2	-15	13	25	11	7
O=C(/C=C\c1ccco1)Oc1ccc(/C=N\NC(=O)c2cncc(Br)c2)cc1	.	.	.	.	.	58*
N/C(=N/OC(=O)c1cccc([N+](=O)[O-])c1)c1nonc1N	.	.	.	.	.	-1
CC(=Nc1ccc(O)cc1)c1sc2ccccc2c1O	0.9	100*	0	-2	-2	5
O=C(/C=C/c1ccco1)Nc1cc(Cl)ccc1C(=O)O	.	.	.	.	.	102*
CC1CCc2c(sc(NC(=O)c3ccccc3)c2C(N)=O)C1 (stereo not given)	.	.	.	.	.	5
Cc1ccc(/C=C/C(=O)c2c(C)nc3ccccn23)cc1	1	.	-2	33*	-7	.
COc1ccccc1N(CC(=O)N1CCCC1)S(=O)(=O)c1ccccc1	.	.	.	.	.	-4
Cc1nc(SCc2cccc(Oc3ccccc3)c2)n[nH]1	1.5	.	0	36*	9	.
Cn1nnc2cc(C(=O)Nc3cccnc3)ccc21	1.1	-4	39*	-7	4	8
CCCCN1C(=O)C(=O)c2cc(Br)ccc21	.	.	.	.	.	6
COc1ccc(CNC(=O)c2ccc(NS(=O)(=O)c3c(C)noc3C)cc2)cc1	1.1	22	6	31*	-3	2
COc1ccccc1CNCc1ccc([N+](=O)[O-])cc1	.	.	.	.	.	-12
SMILES	PLAP act	tolC growth inh	PostGolgi yeast	PostGolgi ctrl	Ecoli WT expand	HePTP inhibitor
CCCN(c1nc(C)cc(OC)n1)S(=O)(=O)c1ccccc1	1	17	-5	24	1	8
COc1ccc(C(=O)c2ccc(N3CCOCC3)c([N+](=O)[O-])c2)cc1	.	.	.	.	.	3
C/C(=N/NC(=O)c1ccc(CO)nc1)c1ccc(Br)cc1	.	.	.	.	.	-9
c1ccc(Nc2cc(-c3ccccc3)nc3ncnn23)cc1	1.1	4	93*	15	-4	4
O=C(CSc1nc2ccc(N3C(=O)c4ccccc4C3=O)cc2s1)Nc1cccc([N+](=O)[O-])c1	.	.	.	.	.	80*
CCOC(=O)C(CCC(OC(=O)c1ccccc1)(C(=O)OCC)C(=O)OCC)(OC(=O)c1ccccc1)C(=O)OCC	.	.	.	.	.	-5

High-throughput results: PubChem, several laboratories
